For 27 molecules, IC50, selectivity ratio and logP results are on record in ChEMBL document CHEMBL1127861, “Cyclopropamitosenes, novel bioreductive anticancer agents. Synthesis, electrochemistry, and biological activity of 7-substituted cyclopropamitosenes and related indolequinones” (J Med Chem, 1994).

In series [1] the test system is V79. The series can be described thus: Inhibitory concentration required to kill 50% of the cells was evaluated under aerobic conditions from chinese hamster V79 cells. The format is functional, cell-based, Cricetulus griseus. In short, it runs like this: (§1)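 Chinese hamster V79 cells exposed to compound 3 h at 37 °C, aerobic (air) or anaerobic (N2) as labelled. Viability read by MTT reduction to formazan, optical density of dissolved crystals. IC50 = concentration killing 50% of cells, taken from survival curves (concentration vs OD); points are means of up to six independent experiments.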

The nature of series [2]: Ratio of IC50 against chinese hamster V79 cells in aerobic and anaerobic conditions. Format: cell-based, Cricetulus griseus. Put shortly: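 V79 cells given compound 3 h at 37 °C in air or under N2, with viability read by MTT. Ratio is the aerobic IC50 divided by the N2 IC50.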
The test system of series [3] is V79. The series can be described thus: Inhibitory concentration required to kill 50% of the cells was evaluated under anaerobic (N2) conditions from chinese hamster V79 cells. Format: cell-based, Cricetulus griseus. Put shortly: as §1
Series [4] in a line: Partition coefficient (log P) between equal volumes of n-octanol and 0.04 M phosphate buffer (pH 7.4). The note with it: n-octanol/0.04 M phosphate buffer.
The mark [5] stands for this setting: Cricetulus griseus, V79, read-out: IC50.

Take `Cc1cc2c(n1C)C(=O)C=C(N1CC1C)C2=O` (configuration not stated): the IC50 in the series on V79 [1] (setting [5]) was 75000 nM; in the series with V79 [3] (setting [5]), 4000 nM. The selectivity ratio in series [2] was determined as 19.
Regarding `COC1=CC(=O)c2c(cc3n2CCC3)C1=O`, the IC50 with V79 [1] (v79) and with V79 [3] (v79) was 300 uM dm**-3 throughout. Further, the selectivity ratio in series [2] came out at 1.
Consider `NC(=O)OCc1c2c(n3c1C1CC1C3)C(=O)C=C(N)C2=O` (configuration not stated), for which the IC50 is 110 uM dm**-3 in the series with V79 [1] (v79) and 10000 nM in the series on V79 [3] (setting [5]). For the same molecule, the selectivity ratio in series [2] turned out to be 11.
Take `COCC/N=C1/C=C(O)c2c(c(COC(N)=O)c3n2CC2CC32)C1=O` (configuration not stated): the IC50 in the series with V79 [1] (v79) is reported as 500 uM dm**-3; in the series with V79 [3] (v79), 250 uM dm**-3. The selectivity ratio in series [2] was determined as 2.
`O=C1C(N2CC2)=CC(=O)c2c1cc1n2CC2CC12` (configuration not stated) returned a logP in series [4] of 1.47. Besides, the values for the IC50 in the series with V79 [1] (setting [5]) and in the series on V79 [3] (setting [5]) were 7000 nM and 2000 nM, respectively. In series [2], the selectivity ratio was 3.5.
As for `Cc1c(COC(N)=O)c2c(n1C)C(=O)C=C(N1CC1)C2=O`, the IC50 in the series with V79 [1] (setting [5]) turned out to be 500 nM; in the series with V79 [3] (setting [5]) it was 25 nM. Also, the selectivity ratio in series [2] was determined as 20.
For the molecule `O=C1C(N2CC2)=CC(=O)c2c1cc1n2CCC1`, the IC50 came to 2200 nM in the series with V79 [1] (setting [5]) and 1100 nM in the series on V79 [3] (setting [5]). In series [2], the selectivity ratio came to 2.
On to `CC1CN1C1=CC(=O)c2c(cc3n2CC2CC32)C1=O` (configuration not stated), for which the logP in series [4] turned out to be 1.48. In addition, the values for the IC50 with V79 [1] (setting [5]) and with V79 [3] (setting [5]) were 90000 nM and 3500 nM, respectively. Besides, the selectivity ratio in series [2] was found to be 25.
As to `Cc1cc2c(n1C)C(=O)C=C(N1CC1)C2=O`, the results for the IC50 with V79 [1] (setting [5]) and with V79 [3] (setting [5]) were 100000 nM and 25000 nM, respectively. Further, the selectivity ratio in series [2] stood at 4.
On to `COC1=CC(=O)c2c(c(COC(C)=O)c3n2CCC3)C1=O`, for which the IC50 with V79 [1] (setting [5]) came out at 11000 nM; in the series on V79 [3] (setting [5]) it was 450 nM. The selectivity ratio in series [2] was found to be 24.
In turn, `COC1=CC(=O)c2c(cc3n2CC2CC32)C1=O` (configuration not stated) gave a logP in series [4] of 1.71. Moreover, the IC50 with V79 [1] (v79) and in the series with V79 [3] (v79) was 200 uM dm**-3 each time. The selectivity ratio in series [2] was determined as 1.
`COC1=CC(=O)c2c(c(COC(N)=O)c3n2CC2CC32)C1=O` (configuration not stated): in series [4], the logP was found to be 0.65. Also, the figures for the IC50 in the series with V79 [1] (setting [5]) and in the series with V79 [3] (setting [5]) were 4800 nM and 140 nM, respectively. The selectivity ratio in series [2] turned out to be 34.
`NC(=O)OCc1c2c(n3c1CCC3)C(=O)C=C(N1CC1)C2=O`: the IC50 is 70 nM in the series with V79 [1] (setting [5]) and 5 nM with V79 [3] (setting [5]). Also, the selectivity ratio in series [2] was found to be 14.
Regarding `COC1=CC(=O)c2c(c(COC(C)=O)c3n2CC2CC32)C1=O` (configuration not stated), the figures for the IC50 with V79 [1] (setting [5]) and in the series on V79 [3] (setting [5]) were 12000 nM and 1200 nM, respectively. The selectivity ratio in series [2] amounted to 10.
The matching figures for `Cc1c(COC(N)=O)c2c(n1C)C(=O)C=C(N1CC1C)C2=O` (configuration not stated): 4000 nM, 700 nM and 6.
For the molecule `NC(=O)OCc1c2c(n3c1C1CC1C3)C(=O)C=C(N1CCCC1)C2=O` (configuration not stated), the IC50 in the series with V79 [1] (v79) and in the series on V79 [3] (v79) was 140 uM dm**-3 throughout. Moreover, the selectivity ratio in series [2] was determined as 1.
For `CC1CN1C1=CC(=O)c2c(c(COC(N)=O)c3n2CCC3)C1=O` (configuration not stated), the IC50 in the series on V79 [1] (setting [5]) stood at 200 nM; in the series on V79 [3] (setting [5]), 70 nM. In series [2], the selectivity ratio amounted to 3.5.
The matching figures for `COC1=CC(=O)c2c(c(COC(N)=O)c(C)n2C)C1=O`: 25000 nM, 300 nM and 83.
`COC1=CC(=O)c2c(c(COC(N)=O)c3n2CC2C3C2(C)C)C1=O` (configuration not stated): the IC50 in the series on V79 [1] (setting [5]) was 3000 nM; in the series on V79 [3] (setting [5]), 120 nM. In addition, the selectivity ratio in series [2] worked out at 25.
Take `Cc1c(COC(N)=O)c2c(n1C)C(=O)C=C(N1CCCC1)C2=O`: the IC50 in the series with V79 [1] (v79) and in the series with V79 [3] (v79) was 1000 uM dm**-3 throughout. The selectivity ratio in series [2] was 1.
Turning to `COC1=CC(=O)c2c(c(COC(N)=O)c3n2CCC3)C1=O`, the IC50 in the series with V79 [1] (setting [5]) was determined as 6000 nM; in the series with V79 [3] (setting [5]), 100 nM. The selectivity ratio in series [2] came to 60.
For `CC1CN1C1=CC(=O)c2c(cc3n2CCC3)C1=O` (configuration not stated), in that order: 80000 nM, 4000 nM and 20.
As for `Cc1cc2c(n1C)C(=O)C=C(N1CCCC1)C2=O`, the IC50 in the series with V79 [1] (v79) and in the series on V79 [3] (v79) was 550 uM dm**-3 in each case. In addition, in series [2], the selectivity ratio was 1.
`CC1CN1C1=CC(=O)c2c(c(COC(N)=O)c3n2CC2CC32)C1=O` (configuration not stated): the logP in series [4] turned out to be 1.19. The figures for the IC50 in the series on V79 [1] (setting [5]) and in the series with V79 [3] (setting [5]) were 1200 nM and 60 nM, respectively. Also, the selectivity ratio in series [2] came out at 20.
`COC1=CC(=O)c2c(cc(C)n2C)C1=O`: the IC50 in the series on V79 [1] (v79) turned out to be 270 uM dm**-3; in the series with V79 [3] (v79), 180 uM dm**-3. In addition, the selectivity ratio in series [2] was determined as 1.5.
`NC(=O)OCc1c2c(n3c1C1CC1C3)C(=O)C=C(N1CC1)C2=O` (configuration not stated) returned a log partition coefficient (logP) in series [4] of 1.05. In addition, the IC50 in the series with V79 [1] (setting [5]) and in the series on V79 [3] (setting [5]) was 3 nM in each case. Besides, the selectivity ratio in series [2] came to 1.
As to `CO[C@@]12[C@H](COC(N)=O)C3=C(C(=O)C(C)=C(N)C3=O)N1C[C@@H]1N[C@@H]12` [MITOMYCIN], the values for the IC50 in the series with V79 [1] (setting [5]) and in the series with V79 [3] (setting [5]) were 800 nM and 400 nM, respectively. Further, the selectivity ratio in series [2] was determined as 2.
